Assay results as given in publication PMC3389222 (Bioorganic & medicinal chemistry letters, 2012).
Read-outs that look alike come from different tables or passages of the source.

Assays:
[1] = test system: HCV; conditions: read-out: in vitro potency (EC50); cited from earlier work
[2] = test system: HCV 1b replicon; test: HCV 1b replicon system, block of HCV replication; assay type: cell-based; conditions: for EC90: read-out: HCV Replicon EC90
[3] = test system: HCV; conditions: cited from earlier work
[4] = Stability in human liver microsomes; assay type: in vitro ADME; conditions: for Elimination rate constant (k): 1 μM compound, 1 mg/mL microsomal protein; for microsomal CLint at 1 μM: human
In short: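 Test compound incubated with human liver microsomes in potassium phosphate buffer. Samples taken at 5, 15, 30 and 60 min and analysed by LC-MS/MS. The elimination rate constant (k) was determined, and half-life (t1/2) and intrinsic clearance (CLint) were calculated from k.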

[5] = Cytotoxicity in CEM cells; assay type: cell-based; conditions: human
[6] = test system: PBM cells
[7] = test system: PBM cells; test: Cytotoxicity in PBM cells
[8] = Hepatitis C virus, read-out: HCV Replicon EC50, HCV 1b replicon system
[9] = Hepatitis C virus, read-out: HCV Replicon EC50

SMILES: COC(=O)N[C@H](C(=O)N1CCC[C@H]1c1ncc(-c2ccc(-c3ccc(-c4cnc([C@@H]5CCCN5C(=O)[C@@H](NC(=O)OC)C(C)C)[nH]4)cc3)cc2)[nH]1)C(C)C [BMS-790052]
- EC50 [1]: ≤ 0.05 nM
- EC50 [2, 8]: 0.0042 ± 0.0015 nM
- viral load decline ([3]; after a single 100 mg dose): ≈ 3.3 log10
- toxicity after single dose ([3]; single 100 mg dose): no signs of toxicity
- Elimination rate constant (k) [4]: 0.012

SMILES: COC(=O)N[C@H](C(=O)N1C[C@@H](N=[N+]=[N-])C[C@H]1c1ncc(-c2ccc(-c3ccc(-c4cnc([C@@H]5C[C@H](N=[N+]=[N-])CN5C(=O)[C@@H](NC(=O)OC)C(C)C)[nH]4)cc3)cc2)[nH]1)C(C)C [Compound 9]
- EC50 [2, 8]: 0.023 nM
- EC90 ([2]; Hepatitis C virus): 0.0352 nM

SMILES: COC(=O)N[C@H](C(=O)N1CCC[C@H]1c1nc(-c2ccccc2)c(-c2ccc(-c3ccc(-c4[nH]c([C@@H]5CCCN5C(=O)[C@@H](NC(=O)OC)C(C)C)nc4-c4ccccc4)cc3)cc2)[nH]1)C(C)C [Compound 6]
- EC50 [2, 8]: 0.2 nM

SMILES: COC(=O)N[C@H](C(=O)N1CCC[C@H]1c1nc(-c2ccco2)c(-c2ccc(-c3ccc(-c4[nH]c([C@@H]5CCCN5C(=O)[C@@H](NC(=O)OC)C(C)C)nc4-c4ccco4)cc3)cc2)[nH]1)C(C)C [Compound 7]
- EC50 [2, 8]: 0.026 nM

SMILES: COC(=O)N[C@H](C(=O)N1C[C@@H](N=[N+]=[N-])C[C@H]1c1nc(Cl)c(-c2ccc(-c3ccc(-c4[nH]c([C@@H]5C[C@H](N=[N+]=[N-])CN5C(=O)[C@@H](NC(=O)OC)C(C)C)nc4Cl)cc3)cc2)[nH]1)C(C)C [Compound 18]
- EC50 [2, 9]: 0.0112 nM
- EC90 ([2]; Hepatitis C virus): 0.0746 nM

SMILES: COC(=O)N[C@H](C(=O)N1C[C@H](N=[N+]=[N-])C[C@H]1c1ncc(-c2ccc(-c3ccc(-c4[nH]c([C@@H]5C[C@@H](N=[N+]=[N-])CN5C(=O)[C@@H](NC(=O)OC)C(C)C)nc4Cl)cc3)cc2)[nH]1)C(C)C [Compound 16]
- EC50 [2, 8]: 0.0063 nM

SMILES: COC(=O)N[C@H](C(=O)N1C[C@H](N=[N+]=[N-])C[C@H]1c1nc(Cl)c(-c2ccc(-c3ccc(-c4[nH]c([C@@H]5C[C@@H](N=[N+]=[N-])CN5C(=O)[C@@H](NC(=O)OC)C(C)C)nc4Cl)cc3)cc2)[nH]1)C(C)C [Compound 15]
- EC50 [2, 9]: 0.0047 nM
- EC90 ([2]; Hepatitis C virus): 0.0096 nM

SMILES: COC(=O)N[C@H](C(=O)N1CCC[C@H]1c1nc(-c2cccs2)c(-c2ccc(-c3ccc(-c4[nH]c([C@@H]5CCCN5C(=O)[C@@H](NC(=O)OC)C(C)C)nc4-c4cccs4)cc3)cc2)[nH]1)C(C)C [Compound 8]
- EC50 [2, 8]: 0.1 nM

SMILES: COC(=O)N[C@H](C(=O)N1CCC[C@H]1c1nc(Br)c(-c2ccc(-c3ccc(-c4[nH]c([C@@H]5CCCN5C(=O)[C@@H](NC(=O)OC)C(C)C)nc4Br)cc3)cc2)[nH]1)C(C)C [Compound 5a]
- EC50 [2, 8]: 0.0059 ± 0.0039 nM
- Elimination rate constant (k) [4]: 0.01

SMILES: COC(=O)N[C@H](C(=O)N1C[C@@H](n2cc(-c3ccccc3)nn2)C[C@H]1c1ncc(-c2ccc(-c3ccc(-c4cnc([C@@H]5C[C@H](n6cc(-c7ccccc7)nn6)CN5C(=O)[C@@H](NC(=O)OC)C(C)C)[nH]4)cc3)cc2)[nH]1)C(C)C [Compound 13]
- EC90 ([2]; Hepatitis C virus): > 10 nM
- CC50 [5]: > 100000 nM

SMILES: COC(=O)N[C@H](C(=O)N1C[C@H](n2cc(C(=O)OC)nn2)C[C@H]1c1ncc(-c2ccc(-c3ccc(-c4cnc([C@@H]5C[C@@H](n6cc(C(=O)OC)nn6)CN5C(=O)[C@@H](NC(=O)OC)C(C)C)[nH]4)cc3)cc2)[nH]1)C(C)C [Compound 12]
- EC50 [2, 9]: 0.0118 nM
- EC90 ([2]; Hepatitis C virus): 0.0428 nM

SMILES: COC(=O)N[C@H](C(=O)N1CCC[C@H]1c1nc(Cl)c(-c2ccc(-c3ccc(-c4[nH]c([C@@H]5CCCN5C(=O)[C@@H](NC(=O)OC)C(C)C)nc4Cl)cc3)cc2)[nH]1)C(C)C [Compound 5b]
- EC50 [2, 8]: 0.0064 ± 0.003 nM
- Elimination rate constant (k) [4]: 0.0058
- microsomal CLint at 1 μM [4]: < 8.6 µL/min/mg

SMILES: COC(=O)N[C@H](C(=O)N1C[C@@H](n2cc(C(=O)OC)nn2)C[C@H]1c1ncc(-c2ccc(-c3ccc(-c4cnc([C@@H]5C[C@H](n6cc(C(=O)OC)nn6)CN5C(=O)[C@@H](NC(=O)OC)C(C)C)[nH]4)cc3)cc2)[nH]1)C(C)C [Compound 14]
- EC50 [2, 9]: > 10 nM
- EC90 ([2]; Hepatitis C virus): > 10 nM

SMILES: COC(=O)N[C@H](C(=O)N1C[C@@H](N=[N+]=[N-])C[C@H]1c1nc(Br)c(-c2ccc(-c3ccc(-c4[nH]c([C@@H]5C[C@H](N=[N+]=[N-])CN5C(=O)[C@@H](NC(=O)OC)C(C)C)nc4Br)cc3)cc2)[nH]1)C(C)C [Compound 19]
- EC50 [2, 9]: 0.0083 nM
- EC90 ([2]; Hepatitis C virus): 0.0553 nM

SMILES: COC(=O)N[C@H](C(=O)N1C[C@H](N=[N+]=[N-])C[C@H]1c1nc(Br)c(-c2ccc(-c3ccc(-c4[nH]c([C@@H]5C[C@@H](N=[N+]=[N-])CN5C(=O)[C@@H](NC(=O)OC)C(C)C)nc4Br)cc3)cc2)[nH]1)C(C)C [Compound 17]
- EC50 [2, 9]: 0.0026 nM
- EC90 ([2]; Hepatitis C virus): 0.0216 nM

SMILES: COC(=O)N[C@H](C(=O)N1C[C@H](n2cc(-c3ccccc3)nn2)C[C@H]1c1ncc(-c2ccc(-c3ccc(-c4cnc([C@@H]5C[C@@H](n6cc(-c7ccccc7)nn6)CN5C(=O)[C@@H](NC(=O)OC)C(C)C)[nH]4)cc3)cc2)[nH]1)C(C)C [Compound 11]
- EC50 [2, 9]: 2.7 nM
- EC90 ([2]; Hepatitis C virus): 9.2 nM

SMILES: COC(=O)N[C@H](C(=O)N1CCC[C@H]1c1nc(I)c(-c2ccc(-c3ccc(-c4[nH]c([C@@H]5CCCN5C(=O)[C@@H](NC(=O)OC)C(C)C)nc4I)cc3)cc2)[nH]1)C(C)C [Compound 5c]
- EC50 [2, 8]: 0.0055 ± 0.0019 nM
- Elimination rate constant (k) [4]: 0.018
- toxicity in primary human lymphocytes relative to reference compound 1 [6]: increased toxicity

SMILES: COC(=O)N[C@H](C(=O)N1C[C@H](N=[N+]=[N-])C[C@H]1c1ncc(-c2ccc(-c3ccc(-c4cnc([C@@H]5C[C@@H](N=[N+]=[N-])CN5C(=O)[C@@H](NC(=O)OC)C(C)C)[nH]4)cc3)cc2)[nH]1)C(C)C [Compound 10]
- EC50 [2, 8]: 0.0095 nM
- EC90 ([2]; Hepatitis C virus): 0.0542 ± 0.0341 nM
- EC50 ([2]; read-out: HCV Replicon EC50, HCV 1b replicon system): 0.0184 ± 0.0126 nM

SMILES: COC(=O)N[C@H](C(=O)N1CCC[C@H]1c1nc(F)c(-c2ccc(-c3ccc(-c4[nH]c([C@@H]5CCCN5C(=O)[C@@H](NC(=O)OC)C(C)C)nc4F)cc3)cc2)[nH]1)C(C)C [Compound 5d]
- EC50 [2, 8]: 0.0068 ± 0.0033 nM
- toxicity in primary human lymphocytes relative to reference compound 1 [7]: increased toxicity
- Elimination rate constant (k) [4]: 0.0056
- microsomal CLint at 1 μM [4]: < 8.6 µL/min/mg

SMILES: COC(=O)N[C@H](C(=O)N1CCC[C@H]1c1ncc(-c2ccc(-c3ccc(-c4[nH]c([C@@H]5CCCN5C(=O)[C@@H](NC(=O)OC)C(C)C)nc4F)cc3)cc2)[nH]1)C(C)C [Compound 5e]
- EC50 [2, 8]: 0.0144 ± 0.004 nM
